Consider one compound from ChEMBL document CHEMBL1137570, “3-substituted 7-phenyl-pyrroloquinolinones show potent cytotoxic activity in human cancer cell lines” (J Med Chem, 2007).

By IC50 is commonly meant the concentration at which inhibition is half-maximal.

Assay [1] has as its system A549. Briefly: Cell cycle arrest in human A549 cells assessed as accumulation at sub Go phase at 1 uM after 24 hrs. It is filed as functional.
The subject of assay [2] is A549. Briefly: Cell cycle arrest in human A549 cells assessed as accumulation at G1 phase at 0.1 uM after 24 hrs. The format is functional. The gist of the method: (§1)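 A549 cells grown 24 h in drug-free medium or with compound at 0.1 or 1 µM. Cells were trypsinized, washed twice in PBS, fixed in cold 70% ethanol (30 min, -20 °C), then washed in citrate phosphate buffer and PBS. RNase (100 µg/mL) for 30 min at 37 °C, then propidium iodide (100 µg/mL) for 30 min at room temperature. Flow cytometry at 488/525 nm, ≥15 000 events, 3-4 repeats.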

For a further assay, the system named is HeLa. Nature of the assay: Cytotoxicity against human HeLa cells after 72 hrs by MTT assay. The format is functional, cell-based. A digest of the protocol:
(§2)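 MTT assay. Cells seeded at 7 × 10³ per well; after 24 h, exponentially growing cells were exposed to compound (final 0.005–100 µM) for 72 h. MTT was added for 4 h, then 10% SDS in 0.01 N HCl for 18 h at 37 °C. Absorbance read at 550 nm; survival given as % of untreated cells. IC50 from 6-8 replicate wells, ≥2 independent experiments.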
In general terms: Formazan colour is commonly taken as a measure of viable cells.

A short description of assay [3]: Cytotoxicity againat taxol-resistant human A549T24 cells after 72 hrs by MTT assay. It is filed as functional, cell-based. The settings on record: A549, 72 h.
Assay [4] can be described thus: Cytotoxicity against human H295R cells after 72 hrs by MTT assay. It is filed as functional, cell-based. Particulars: NCI-H295R. The gist of the method: as §2
Assay [5] concerns A549. Nature of the assay: Cell cycle arrest in human A549 cells assessed as accumulation at G2/M phase at 1 uM after 24 hrs. The format is functional. The gist of the method: as §1
The next assay deals with PT-45. Briefly: Cytotoxicity against human PT45 cells after 72 hrs by MTT assay. It is filed as functional, cell-based. Particulars: PT-45, 72 h. The gist of the method:
as §2

The test system of assay [6] is A549. Briefly: Cell cycle arrest in human A549 cells assessed as accumulation at S phase at 0.1 uM after 24 hrs. It is filed as functional. A digest of the protocol: as §1
For the next assay, the system named is MCF7. Briefly: Cytotoxicity against human MCF7 cells after 72 hrs by MTT assay. It is filed as functional, cell-based. Particulars: MCF7, 72 h. A digest of the protocol:
as §2

The subject of assay [7] is A549. Nature of the assay: Cell cycle arrest in human A549 cells assessed as accumulation at S phase at 1 uM after 24 hrs. The format is functional. A digest of the protocol:
as §1

The subject of assay [8] is A549. Briefly: Cytotoxicity against human A549 cells after 72 hrs by MTT assay. The settings on record: A549, 72 h. It is filed as functional, cell-based. The gist of the method:
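MTT assay. Cells seeded at 7 × 10³ per well; after 24 h, exponentially growing cells were exposed to compound (final 0.005–100 µM) for 72 h. MTT was added for 4 h, then 10% SDS in 0.01 N HCl for 18 h at 37 °C. Absorbance read at 550 nm; survival given as % of untreated cells.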

The subject of assay [9] is A549. Nature of the assay: Cell cycle arrest in human A549 cells assessed as accumulation at sub Go phase at 0.1 uM after 24 hrs. It is filed as functional.
For assay [10], the system named is A549. Briefly: Cell cycle arrest in human A549 cells assessed as accumulation at G2/M phase at 0.1 uM after 24 hrs. It is filed as functional. The gist of the method: as §1
In the next assay the test system is OE33. Briefly: Cytotoxicity against human OE33 cells after 72 hrs by MTT assay. The format is functional, cell-based. Particulars: OE33, 72 h. The gist of the method:
as §2

For a further assay, the system named is OVCAR-3. Nature of the assay: Cytotoxicity against human Ovcar3 cells after 72 hrs by MTT assay. The format is functional, cell-based. Particulars: OVCAR-3, 72 h. A digest of the protocol:
as §2

A further assay has as its system HT-29. Nature of the assay: Cytotoxicity against human HT29 cells after 72 hrs by MTT assay. The settings on record: HT-29, 72 h. It is filed as functional, cell-based. The gist of the method: as §2
Another assay concerns ARO. Nature of the assay: Cytotoxicity against human Aro cells after 72 hrs by MTT assay. The format is functional, cell-based. A digest of the protocol:
as §2

Assay [11] relates to A549. Nature of the assay: Resistance index, ratio of IC50 for A549 cells to IC50 for A549T12 cells. The format is functional, Homo sapiens.
In a further assay the test system is OE19. Nature of the assay: Cytotoxicity against human OE19 cells after 72 hrs by MTT assay. The settings on record: OE19, 72 h. The format is functional, cell-based. The gist of the method:
as §2

The nature of assay [12]: Cytotoxicity againat taxol-resistant human A549T12 cells after 72 hrs by MTT assay. The format is functional, cell-based. Particulars: A549, 72 h.
Assay [13] relates to A549. Briefly: Cell cycle arrest in human A549 cells assessed as accumulation at G1 phase at 1 uM after 24 hrs. It is filed as functional. The gist of the method:
as §1

The next assay deals with HepG2. Briefly: Cytotoxicity against human HepG2 cells after 72 hrs by MTT assay. The settings on record: HepG2, 72 h. It is filed as functional, cell-based. A digest of the protocol:
as §2

Consider `O=c1cc(-c2ccccc2)[nH]c2ccc3c(ccn3Cc3ccccc3)c12`, for which the Activity in the assay with A549 [1] amounted to 0.5%; with A549 [2] it was 78.9%; in the assay with A549 [5] it was 75.8%; in the assay on A549 [6], 9.7%; with A549 [7], 9.4%; in the assay on A549 [9] it was 1.1%. The Activity with A549 [10] turned out to be 10.4%; with A549 [13] it was 14.6%. For the same compound, the IC50 with HeLa was 100 nM; in assay [3], 200 nM; in assay [4] it was 400 nM; in the assay on PT-45 it was 80 nM; in the assay on MCF7, 300 nM; in the assay with A549 [8], 100 nM. Also, the IC50 with OE33 amounted to 100 nM; with OVCAR-3 it was 500 nM; with HT-29, 400 nM; in the assay on ARO it was 300 nM; in the assay on OE19, 500 nM; in [12] it was 100 nM. This compound showed a half-inhibitory concentration (IC50) in the assay on HepG2 of 700 nM. For the same compound, the Ratio IC50 with A549 [11] was 1.
